Measured values reported in ChEMBL document CHEMBL1149634, “1-Acylthiosemicarbazides, 1,2,4-triazole-5(4H)-thiones, 1,3,4-thiadiazoles and hydrazones containing 5-methyl-2-benzoxazolinones: synthesis, analgesic-anti-inflammatory and antimicrobial activities” (2007).
≈ marks a conversion by molar mass, not a printed value.

Columns and labels:
Mus musculus [1] = assay: Antiinflammatory activity against carrageenan-induced hind paw oedema in mouse assessed as inhibition of swelling thickness at 200 mg/kg, po after 180 mins; assay type: functional; settings: 3 h
Outline: (§1)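 Fasted mice (n = 5–6) were dosed orally with the sample in 0.5% CMC/water. One hour later, carrageenan (0.5 mg/25 µl in 154 mM saline) was injected subplantar into the right hind paw. The right-minus-left footpad thickness difference was measured with dial gauge callipers every 90 min over 6 h. Inhibition % is calculated versus vehicle control; mean ± SEM, Student's t test.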

Candida parapsilosis = assay: Antifungal activity against Candida parapsilosis ATCC 22019 after 48 hrs by broth microdilution test; assay type: functional; settings: Lodderomyces parapsilosis, ATCC 22019, 48 h
Outline: (§2)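 Yeasts tested by NCCLS M27-A broth microdilution in RPMI 1640 (with L-glutamine, without sodium bicarbonate) with an inoculum of 0.5–2.5 × 10^3 cfu/mL. Compounds were prepared from DMSO solution diluted in water as twofold dilutions from 512 to 0.5 µg/mL. Plates were incubated at 35 °C for 48 h. MIC is the lowest concentration giving no visible growth.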

Mus musculus [2] = assay: Antiinflammatory activity against carrageenan-induced hind paw oedema in mouse assessed as swelling thickness at 100 mg/kg, po after 270 mins; assay type: functional; outline: as §1
Mus musculus [3] = assay: Antiinflammatory activity against carrageenan-induced hind paw oedema in mouse assessed as inhibition of swelling thickness at 200 mg/kg, po after 360 mins; assay type: functional; settings: 6 h; outline: as §1
Mus musculus [4] = assay: Antiinflammatory activity against carrageenan-induced hind paw oedema in mouse assessed as inhibition of swelling thickness at 100 mg/kg, po after 90 mins; assay type: functional; settings: 1.5 h; outline: as §1
Staphylococcus aureus = assay: Antibacterial activity against Staphylococcus aureus ATCC 29213 after 24 hrs by broth microdilution test; assay type: functional; settings: ATCC 29213, 24 h
Outline: (§3)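 NCCLS broth microdilution in Mueller-Hinton broth with an inoculum of 5 × 10^5 cfu/mL. Compounds were dissolved in DMSO, diluted in sterile water, and tested as twofold dilutions from 512 to 0.5 µg/mL. Plates were incubated at 35 °C for 24 h. MIC is the lowest concentration preventing visible growth.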

Enterococcus faecalis = assay: Antibacterial activity against Enterococcus faecalis ATCC 29212 after 24 hrs by broth microdilution test; assay type: functional; settings: ATCC 29212, 24 h; outline: as §3
Mus musculus [5] = assay: Antiinflammatory activity against carrageenan-induced hind paw oedema in mouse assessed as swelling thickness at 50 mg/kg, po after 180 mins; assay type: functional; outline: as §1
Mus musculus [6] = assay: Analgesic activity in mouse assessed as inhibition of acetic acid induced-abdominal writhing at 100 mg/kg, ip by Koster test; assay type: functional; settings: Abdomen, route intraperitoneal
Mus musculus [7] = assay: Antiinflammatory activity against carrageenan-induced hind paw oedema in mouse assessed as swelling thickness at 50 mg/kg, po after 270 mins; assay type: functional; outline: as §1
Pichia kudriavzevii = assay: Antifungal activity against Candida krusei ATCC 6258 after 48 hrs by broth microdilution test; assay type: functional; settings: ATCC 6258, 48 h; outline: as §2
Escherichia coli = assay: Antibacterial activity against Escherichia coli ATCC 25922 after 24 hrs by broth microdilution test; assay type: functional; settings: ATCC 25922, 24 h; outline: as §3
Candida albicans = assay: Antifungal activity against Candida albicans ATCC 90028 after 48 hrs by broth microdilution test; assay type: functional; settings: ATCC 90028, 48 h; outline: as §2
Mus musculus [8] = assay: Analgesic activity in mouse assessed as inhibition of hind paw lick at 100 mg/kg, ip by hot plate test; assay type: functional; settings: route intraperitoneal
Pseudomonas aeruginosa = assay: Antibacterial activity against Pseudomonas aeruginosa ATCC 27853 after 24 hrs by broth microdilution test; assay type: functional; settings: ATCC 27853, 24 h; outline: as §3
Mus musculus [9] = assay: Antiinflammatory activity against carrageenan-induced hind paw oedema in mouse assessed as inhibition of swelling thickness at 100 mg/kg, po after 180 mins; assay type: functional; settings: 3 h; outline: as §1
Mus musculus [10] = assay: Antiinflammatory activity against carrageenan-induced hind paw oedema in mouse assessed as swelling thickness at 100 mg/kg, po after 360 mins; assay type: functional; outline: as §1
Mus musculus [11] = assay: Antiinflammatory activity against carrageenan-induced hind paw oedema in mouse assessed as swelling thickness at 50 mg/kg, po after 360 mins; assay type: functional; outline: as §1
Mus musculus [12] = assay: Antiinflammatory activity against carrageenan-induced hind paw oedema in mouse assessed as inhibition of swelling thickness at 200 mg/kg, po after 90 mins; assay type: functional; settings: 1.5 h; outline: as §1
Mus musculus [13] = assay: Antiinflammatory activity against carrageenan-induced hind paw oedema in mouse assessed as inhibition of swelling thickness at 200 mg/kg, po after 270 mins; assay type: functional; settings: 4.5 h; outline: as §1
Mus musculus [14] = assay: Toxicity in mouse assessed as ulceration effect at 200 mg/kg; assay type: functional, organism-based; parameters: dose 200 mg/kg
Outline: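 Mice given 200 mg/kg orally in the carrageenan oedema study were killed under deep ether anaesthesia 6 h after treatment. Stomachs were opened along the greater curvature and examined under a dissecting microscope for lesions or bleeding. Result is expressed as the ratio of ulcerated animals per group.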

Mus musculus [15] = assay: Antiinflammatory activity against carrageenan-induced hind paw oedema in mouse assessed as swelling thickness at 50 mg/kg, po after 90 mins; assay type: functional; outline: as §1
Mus musculus [16] = assay: Antiinflammatory activity against carrageenan-induced hind paw oedema in mouse assessed as inhibition of swelling thickness at 100 mg/kg, po after 270 mins; assay type: functional; settings: 4.5 h; outline: as §1
Mus musculus [17] = assay: Antiinflammatory activity against carrageenan-induced hind paw oedema in mouse assessed as inhibition of swelling thickness at 100 mg/kg, po after 360 mins; assay type: functional; settings: 6 h; outline: as §1

| Compound | inhibition in vivo at 200 mg/kg (Mus musculus [1]) | MIC (Candida parapsilosis) | inhibition in vivo at 200 mg/kg (Mus musculus [3]) | inhibition in vivo at 100 mg/kg (Mus musculus [4]) | MIC (Staphylococcus aureus) | MIC (Enterococcus faecalis) | Activity (Mus musculus [5]) | inhibition in vivo at 100 mg/kg (Mus musculus [6]) | Activity (Mus musculus [7]) | MIC (Pichia kudriavzevii) | MIC (Escherichia coli) | MIC (Candida albicans) | inhibition in vivo at 100 mg/kg (Mus musculus [8]) | MIC (Pseudomonas aeruginosa) | inhibition in vivo at 100 mg/kg (Mus musculus [9]) | Activity (Mus musculus [10]) | Activity (Mus musculus [11]) | inhibition in vivo at 200 mg/kg (Mus musculus [12]) | inhibition in vivo at 200 mg/kg (Mus musculus [13]) | Activity (Mus musculus [15]) | also measured |
| --- | --- | --- | --- | --- | --- | --- | --- | --- | --- | --- | --- | --- | --- | --- | --- | --- | --- | --- | --- | --- | --- |
| Cc1ccc2oc(=O)n(CC(=O)NNC(=S)Nc3ccccc3)c2c1 | 53.4% | 128 µg/mL (≈ 359 µM) | 34.1% | 79.8% | 256 µg/mL (≈ 718 µM) | 512 µg/mL (≈ 1440 µM) | 140.9% | 55.6% | 162.6% | 256 µg/mL (≈ 718 µM) | 256 µg/mL (≈ 718 µM) | 256 µg/mL (≈ 718 µM) | 23.9% | 256 µg/mL (≈ 718 µM) | 31.3% | 79.2% | 153.3% | 40.3% | 30.5% | – | Activity (Mus musculus [2]): 92%; Activity (Mus musculus [14]): Not toxic |
| OC(Cn1cncn1)(Cn1cncn1)c1ccc(F)cc1F [FLUCONAZOLE] | – | 8 µg/mL (≈ 26.1 µM) | – | – | – | – | – | – | – | 64 µg/mL (≈ 209 µM) | – | 1 µg/mL (≈ 3.27 µM) | – | – | – | – | – | – | – | – | – |
| Cc1ccc2oc(=O)n(CC(=O)N/N=C/c3ccccc3)c2c1 | 37.8% | 128 µg/mL (≈ 414 µM) | – | 79.8% | 256 µg/mL (≈ 828 µM) | 512 µg/mL (≈ 1660 µM) | 100.1% | 62.5% | 108.8% | 128 µg/mL (≈ 414 µM) | 256 µg/mL (≈ 828 µM) | 128 µg/mL (≈ 414 µM) | 23.9% | 256 µg/mL (≈ 828 µM) | 30% | 84.5% | 115% | 63.5% | 27.2% | 98.3% | Activity (Mus musculus [2]): 95.4% |
| CCCNC(=S)NNC(=O)Cn1c(=O)oc2ccc(C)cc21 | 25.1% | 256 µg/mL (≈ 794 µM) | 6.6% | 79.8% | 256 µg/mL (≈ 794 µM) | 512 µg/mL (≈ 1590 µM) | 147.1% | 59.7% | 188.2% | 256 µg/mL (≈ 794 µM) | 256 µg/mL (≈ 794 µM) | 256 µg/mL (≈ 794 µM) | 18.1% | 512 µg/mL (≈ 1590 µM) | 46.1% | 80.6% | 176.7% | 29.1% | 11.1% | 147.3% | inhibition in vivo at 100 mg/kg (Mus musculus [16]): 13% |
| CCNC(=S)NNC(=O)Cn1c(=O)oc2ccc(C)cc21 | 54.6% | 256 µg/mL (≈ 830 µM) | 47.2% | 57.1% | 256 µg/mL (≈ 830 µM) | 512 µg/mL (≈ 1660 µM) | 21.5% | 44.4% | 139.1% | 256 µg/mL (≈ 830 µM) | 256 µg/mL (≈ 830 µM) | 256 µg/mL (≈ 830 µM) | 18.1% | 512 µg/mL (≈ 1660 µM) | 36.3% | – | 127.8% | 19.4% | 27.8% | 116.7% | inhibition in vivo at 100 mg/kg (Mus musculus [17]): 29.3%; Activity (Mus musculus [14]): Not toxic; inhibition in vivo at 100 mg/kg (Mus musculus [16]): 35.6% |
| Cc1ccc2oc(=O)n(CC(=O)NN)c2c1 | – | 128 µg/mL (≈ 579 µM) | 51.6% | 84.8% | 256 µg/mL (≈ 1160 µM) | 512 µg/mL (≈ 2310 µM) | 88.7% | 73.8% | 108.4% | 128 µg/mL (≈ 579 µM) | 256 µg/mL (≈ 1160 µM) | 128 µg/mL (≈ 579 µM) | 42% | 256 µg/mL (≈ 1160 µM) | 70.5% | – | 101.1% | 65.1% | 54.7% | 92.1% | inhibition in vivo at 100 mg/kg (Mus musculus [17]): 27.4%; inhibition in vivo at 100 mg/kg (Mus musculus [16]): 39.4% |
